# Screening data as filed in PubChem BioAssay.
# A selection: hits, their analogues and other compounds. The true share with any hit is near 2.1%.
# M1 ag – agonists of human M1 muscarinic receptor; P11229; CHO-K1 hM1, Fluo-8 calcium fluorescence, agonist mode; 0% DMSO, 100% acetylcholine EC100; activation, % at 3 µM; 360,000 tested, 0.33% active; AID 588814;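 active = activation above the run's mean compound activation plus 3 SD, cut at about 16% in these data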;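 also: peak over basal fluorescence ratio within a 140 s kinetic read after compound addition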
# M5 antag – blocks acetylcholine activation of human M5 receptor; P08912; CHO-hM5 cells, Fluo-8 calcium fluorescence, ACh EC80; inhibition, % at 3 µM; 360,000 tested, 0.59% active; AID 624040;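 active = inhibition above a per-plate cutoff, the mean of that plate's test compounds plus 3 SD, cut at about 27% in these data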;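 also: 0% = acetylcholine EC80 with DMSO and 100% = DMSO without agonist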
# Target sequence (P08912 whole entry, looked up): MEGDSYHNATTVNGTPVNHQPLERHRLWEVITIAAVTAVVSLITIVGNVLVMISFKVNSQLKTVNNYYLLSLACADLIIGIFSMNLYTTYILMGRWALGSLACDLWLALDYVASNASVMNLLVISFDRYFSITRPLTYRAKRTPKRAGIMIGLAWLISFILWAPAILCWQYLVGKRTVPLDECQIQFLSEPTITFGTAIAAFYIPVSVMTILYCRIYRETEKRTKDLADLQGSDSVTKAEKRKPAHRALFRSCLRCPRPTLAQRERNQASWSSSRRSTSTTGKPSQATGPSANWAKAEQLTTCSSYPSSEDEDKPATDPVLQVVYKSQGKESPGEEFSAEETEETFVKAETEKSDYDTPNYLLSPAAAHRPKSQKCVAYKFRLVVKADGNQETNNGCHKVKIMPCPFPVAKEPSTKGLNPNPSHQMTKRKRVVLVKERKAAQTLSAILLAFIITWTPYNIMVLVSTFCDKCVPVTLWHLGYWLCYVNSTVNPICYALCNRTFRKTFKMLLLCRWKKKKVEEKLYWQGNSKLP
# M5 ag – agonists of human muscarinic M5 receptor (CHRM5) | P08912 | CHO-K1 hM5 cells, Fluo-8 calcium fluorescence; 0% DMSO wells, 100% maximal acetylcholine response | activation, % at 3 µM | 360,000 tested, 0.19% active | AID 624037;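 active = activation above the run's mean over test compounds plus 3 SD, cut at about 23% in these data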;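 also: signal is peak over basal fluorescence ratio across the kinetic read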
# M1 antag – antagonists of human M1 muscarinic receptor. P11229. 360,000 tested, 1.3% active. CHO-K1 hM1, Fluo-8 calcium fluorescence, ACh EC80 antagonist. AID 588852. inhibition, % at 3 µM;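 active = percent inhibition above its own plate's cutoff, namely the mean of that plate's compound wells plus 3 SD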;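 also: peak over basal fluorescence ratio during 140 s after agonist addition; 0% = ACh EC80 plus DMSO and 100% = DMSO alone without agonist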
# M1 PAM – positive allosteric modulators of human M1 muscarinic receptor. AID 588819. CHO-K1 hM1, Fluo-8 calcium fluorescence, ACh EC20; 0% = ACh EC20, 100% = maximal ACh. activation, % at 3 µM. P11229. 360,000 tested, 0.088% active; in the data active = activation above about 19%, passing the limit was not always enough
# M5 PAM – positive allosteric modulators of human muscarinic M5 receptor; activation, % at 3 µM; P08912; AID 624038; 360,000 tested, 0.3% active; CHO-K1 hM5, Fluo-8 calcium, ACh EC20 PAM; 0% = ACh EC20, 100% = ACh EC100;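 active = activation above the run cutoff, the mean activation of all test compounds plus 3 SD, cut at about 18% in these data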
#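 Assay system – human M5 receptor in CHO-K1 cells · Read-out – % activation, ACh-normalized · Technique – Fluo-8 calcium fluorescence · Dosing – single-point, 3 µM nominal · Incubation – Fluo-8 loading 80 min at 37 °C plus 30 min room temperature · Repeats – singlicate, one well per test compound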
# Numbers without * were called inactive.
SMILES,M1 ag,M5 antag,M5 ag,M1 antag,M1 PAM,M5 PAM
COc1ccccc1NS(=O)(=O)c1cccc(-n2c(O)c(C=Nc3ccccc3C(=O)O)c3ccccc3c2=O)c1,-4.8,-3.1,-1.4,69.8*,-1.5,9.2
O=C1C(Cl)=C(N2CCCCCC2)C(=O)N1c1ccccc1,-4.5,1.2,-12.8,36.1*,-17.4,-11.7
NC(=O)[C@H]1CC2(CC(c3cccc(NC(=O)COc4ccc(Cl)cc4)c3)=NO2)CN1C(=O)CC(c1ccccc1)c1ccccc1 (some centres not stated),1.0,-6.5,7.7,-10.4,20.1,10.7
N#C/C(=C\c1ccc(O)cc1)c1nc2ccccc2o1,2.7,10.2,9.8,11.9,-8.1,-9.4
CC(C)(C)C(CN1CCCC1)OC(=O)c1ccccc1 (configuration not stated),-9.1,-3.1,-5.1,-16.2,6.6,-1.0
O=C(CCCSc1nc2ccccc2[nH]1)N1CCN(c2ccc([N+](=O)[O-])cc2)CC1,0.2,-2.8,0.8,43.5*,-18.2,-3.3
Cc1cc(S(=O)(=O)Nc2ccc(C(=O)NCC(c3ccccc3)N(C)C)cc2)ccc1F (configuration not stated),-4.7,6.9,-8.4,13.0,-7.6,-1.0
C=CCn1c(=O)c2ccc(C(=O)NCc3ccccc3)cc2n(Cc2ccc(C)cc2)c1=O,-2.3,3.8,-1.5,-3.8,5.7,-2.5
NC(=O)c1ccsc1NC(=O)COC(=O)CSc1ccc(Cl)cc1,-1.0,31.5*,3.8,25.4,-18.8,-19.9
C=CCn1c(SCC(=O)Nc2ccccc2F)nnc1C(C)NC(=O)c1ccccc1F (configuration not stated),-1.9,-0.5,-2.8,-3.2,3.8,3.7
COc1ccc(NC(=O)c2cc(-c3ccccn3)nc3ccccc23)c(OC)c1,-2.1,27.4*,1.2,20.6,-14.5,-22.8
O=C(c1ccccc1)N1CCN(S(=O)(=O)c2ccccc2)CC1,-3.4,7.4,-5.4,102.0*,3.2,-7.3
CC(=O)Nc1ccc(C(=O)Nc2cccc(S(=O)(=O)N(C)c3ccccc3)c2)cc1,-0.4,-1.6,5.7,6.2,0.3,-19.5
CN1C(=O)/C(=C/c2ccccc2OCc2ccccc2)NC1=S,-11.9,-5.7,-7.7,28.6,-24.5,-7.8
O=C(OCC1CCCN2CCCCC12)c1ccc2c(c1)OCO2 (configuration not stated),-8.8,-3.2,-2.1,29.1*,-18.9,1.6
COc1ccc(-c2cn(-c3ccccc3)c3[n+]2CCS3)cc1,-10.3,-2.5,-8.0,39.8*,-24.8,-1.3
NC(=O)c1ccc(N2CCN(S(=O)(=O)c3cccs3)CC2)c([N+](=O)[O-])c1,3.0,23.0,9.2,34.5*,-14.2,-27.2
CCOC(=O)C1CCCN(C(=S)Nc2cccc(Cl)c2)C1 (configuration not stated),74.0*,-1.9,32.8*,62.4*,-8.6,-12.0
Cc1sc2ncnc(NCc3ccccc3)c2c1C,-0.8,29.0*,2.3,21.7,-2.2,-15.9
CCC(Oc1ccccc1)C(=O)Nc1ccc(S(=O)(=O)Nc2ncccn2)cc1 (configuration not stated),-1.0,-6.7,-3.0,-14.7,9.1,4.0
CCOC(=O)C1CCCN(CCC(=O)Nc2ccc(Br)c(C)c2)C1 (configuration not stated),24.2*,11.5,0.4,-0.7,-7.0,-9.9
COc1ccc(C2(C)NC(=O)N(CC(=O)Nc3cccnc3Cl)C2=O)cc1 (configuration not stated),10.2,4.3,9.9,-7.3,8.0,-4.2
Cc1ccc2c(c1)C(=O)N1[C@H]3c4ccccc4OC[C@@H]3[C@H](c3ccccc3)[C@]1(C)C(=O)N2,-7.9,17.2,-5.6,64.8*,-30.3,-35.7
Cc1ccc(C(=O)N[C@@H](Cc2ccccc2)C(=O)N2CCC3(CC2)NCCc2[nH]cnc23)cc1C,-6.2,-14.1,-2.8,47.0*,-20.1,7.9
CCn1nc(C)c(CN2CCCC(CO)(Cc3ccccc3)C2)c1C (configuration not stated),-8.3,-7.5,-14.8,-7.8,2.2,6.0
